Data reported in ChEMBL document CHEMBL3244414, “Structure-activity relationships among the O-acyl derivatives of leucomycin. Correlation of minimal inhibitory concentrations with binding to Escherichia coli ribosomes” (J Med Chem, 1977).
Converted amounts (≈) assume the structure as drawn.

Legend:
Bacillus spizizenii = experiment: Antimicrobial activity against Bacillus subtilis ATCC 6633 by agar dilution method; assay type: functional; settings: Bacillus spizizenii, ATCC 6633; read-out: MIC
Method in brief: (§1)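 Read-out is the minimal inhibitory concentration, found by agar dilution against the named strain.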

Staphylococcus aureus = experiment: Antimicrobial activity against Staphylococcus aureus ATCC 6538P by agar dilution method; assay type: functional; settings: Staphylococcus aureus, ATCC 6538P; read-out: MIC; method in brief: as §1
Bacterial 70S ribosome = experiment: (§2) Displacement of [14C]erythromycin from Escherichia coli ribosomes after 30 mins by scintillation spectrometer analysis
Method in brief: (§3)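 NH4Cl-washed E. coli ribosomes with [14C]erythromycin A and varied competitor concentrations in 0.01 M Tris-HCl pH 7.2, 0.1 M KCl, 0.004 M MgCl2, 0.01 M NH4Cl. Incubated 30 min at 24 °C, stopped by dilution in cold Tris/KCl/MgCl2 buffer, membrane-filtered, washed three times, dried, scintillation counted. Reports the concentration giving 50% inhibition of binding.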

[1] = biological target: Bacterial 70S ribosome (Bacteria) (UniProt P0A7V0+P60723+P0AG67+P0A7R5+P0A7R9+P0A7S3+P0A7S9+P0AG59+P0ADZ4+P0A7T3+P0AG63+P0A7T7+P0A7U3+P0A7U7+P68679+P0A7V3+P0A7V8+P0A7W1+P02358+P02359+P0A7W7+P0A7X3+P0A7J3+P0A7J7+P0AA10+P0ADY3+P02413+P0ADY7+P0AG44+P0C018+P0A7K6+P0A7L0+P0A7L3+P0AG48+P61175+P0ADZ0+P60624+P68919+P0A7L8+P0A7M2+P0A7M6+P60422+P0AG51+P0A7N1+P0A7M9+P0A7N4+P0A7N9+P0A7P5+P0A7Q1+Q2EEQ2+P0A7Q6+P60438+P62399+P0AG55+P0A7K2); experiment: as §2; method in brief: as §3
Klebsiella pneumoniae = experiment: Antimicrobial activity against Klebsiella pneumoniae ATCC 10031 by agar dilution method; assay type: functional; settings: Klebsiella pneumoniae, ATCC 10031; read-out: MIC; method in brief: as §1

SMILES	MIC (Bacillus spizizenii) [µg/mL]	MIC (Staphylococcus aureus) [µg/mL]	IC50 (Bacterial 70S ribosome) [µM]	pK50 [1]	MIC (Klebsiella pneumoniae) [µg/mL]
CCCC(=O)O[C@H]1[C@H](C)O[C@@H](O[C@H]2[C@H](N(C)C)[C@@H](OC(=O)CCC(=O)O)[C@H](O[C@H]3[C@@H](CC=O)C[C@@H](C)[C@@H](OC(=O)CCC(=O)O)/C=C/C=C/C[C@@H](C)OC(=O)C[C@@H](O)[C@@H]3OC)O[C@@H]2C)C[C@@]1(C)O	3.1 (≈ 3.19 µM)	6.3 (≈ 6.48 µM)	2.8	5.6	50 (≈ 51.4 µM)
CCCC(=O)O[C@H]1[C@H](C)O[C@@H](O[C@H]2[C@H](N(C)C)[C@@H](OC(=O)CCC(=O)O)[C@H](O[C@H]3[C@@H](CC=O)C[C@@H](C)[C@@H](O)/C=C/C=C/C[C@@H](C)OC(=O)C[C@@H](O)[C@@H]3OC)O[C@@H]2C)C[C@@]1(C)O	0.8 (≈ 0.917 µM)	1.6 (≈ 1.83 µM)	1.9	5.7	100 (≈ 115 µM)
CO[C@@H]1[C@@H](O[C@@H]2O[C@H](C)[C@@H](O[C@H]3C[C@@](C)(O)[C@@H](OC(=O)CC(C)C)[C@H](C)O3)[C@H](N(C)C)[C@H]2OC(C)=O)[C@@H](CC=O)C[C@@H](C)[C@@H](OC(C)=O)/C=C/C=C/C[C@@H](C)OC(=O)C[C@H]1OC(C)=O	1.6 (≈ 1.75 µM)	1.6 (≈ 1.75 µM)	21.4	4.7	100 (≈ 110 µM)
CCCC(=O)O[C@H]1[C@H](C)O[C@@H](O[C@H]2[C@H](N(C)C)[C@@H](O)[C@H](O[C@H]3[C@@H](CC=O)C[C@@H](C)[C@@H](O)/C=C/C=C/C[C@@H](C)OC(=O)C[C@@H](OC(C)=O)[C@@H]3OC)O[C@@H]2C)C[C@@]1(C)O	1.6 (≈ 1.97 µM)	0.8 (≈ 0.983 µM)	1.2	5.9	50 (≈ 61.4 µM)
CCCC(=O)O[C@H]1[C@H](C)O[C@@H](O[C@H]2[C@H](N(C)C)[C@@H](OC(=O)CC)[C@H](O[C@H]3[C@@H](CC=O)C[C@@H](C)[C@@H](O)/C=C/C=C/C[C@@H](C)OC(=O)C[C@@H](OC(C)=O)[C@@H]3OC)O[C@@H]2C)C[C@@]1(C)O	0.8 (≈ 0.919 µM)	1.6 (≈ 1.84 µM)	17.8	4.8	25 (≈ 28.7 µM)
CCCC(=O)O[C@H]1[C@H](C)O[C@@H](O[C@H]2[C@H](N(C)C)[C@@H](OC(C)=O)[C@H](O[C@H]3[C@@H](CC=O)C[C@@H](C)[C@@H](OC(C)=O)/C=C/C=C/C[C@@H](C)OC(=O)C[C@@H](O)[C@@H]3OC)O[C@@H]2C)C[C@@]1(C)O	0.8 (≈ 0.935 µM)	1.6 (≈ 1.87 µM)	23.4	4.6	100 (≈ 117 µM)
CCCC(=O)O[C@H]1[C@H](C)O[C@@H](O[C@H]2[C@H](N(C)C)[C@@H](OC(C)=O)[C@H](O[C@H]3[C@@H](CC=O)C[C@@H](C)[C@@H](O)/C=C/C=C/C[C@@H](C)OC(=O)C[C@@H](OC(C)=O)[C@@H]3OC)O[C@@H]2C)C[C@@]1(C)O	0.8 (≈ 0.935 µM)	0.8 (≈ 0.935 µM)	20.9	4.7	100 (≈ 117 µM)
CO[C@@H]1[C@@H](O[C@@H]2O[C@H](C)[C@@H](O[C@H]3C[C@@](C)(O)[C@@H](OC(=O)CC(C)C)[C@H](C)O3)[C@H](N(C)C)[C@H]2OC(C)=O)[C@@H](CC=O)C[C@@H](C)[C@@H](O)/C=C/C=C/C[C@@H](C)OC(=O)C[C@H]1OC(C)=O	0.8 (≈ 0.919 µM)	1.6 (≈ 1.84 µM)	33.9	4.5	25 (≈ 28.7 µM)
CCCC(=O)O[C@H]1[C@H](C)O[C@@H](O[C@H]2[C@H](N(C)C)[C@@H](O)[C@H](O[C@H]3[C@@H](CC=O)C[C@@H](C)[C@@H](O)/C=C/C=C/C[C@@H](C)OC(=O)C[C@@H](O)[C@@H]3OC)O[C@@H]2C)C[C@@]1(C)O	0.8 (≈ 1.04 µM)	0.4 (≈ 0.518 µM)	1.1	6	12.5 (≈ 16.2 µM)
CCCC(=O)O[C@H]1[C@H](C)O[C@@H](O[C@H]2[C@H](N(C)C)[C@@H](OC(=O)CCC(=O)O)[C@H](O[C@H]3[C@@H](CC=O)C[C@@H](C)[C@@H](OC(C)=O)/C=C/C=C/C[C@@H](C)OC(=O)C[C@@H](O)[C@@H]3OC)O[C@@H]2C)C[C@@]1(C)O	1.6 (≈ 1.75 µM)	1.6 (≈ 1.75 µM)	3.3	5.5	25 (≈ 27.4 µM)
